This note sets out measurements from ChEMBL document CHEMBL2163314, “Potent aminocyclitol glucocerebrosidase inhibitors are subnanomolar pharmacological chaperones for treating gaucher disease” (J Med Chem, 2012).

Test [1] has as its target T1, Non-lysosomal glucosylceramidase (Mus musculus) (UniProt Q69ZF3).
T1 sequence (whole entry): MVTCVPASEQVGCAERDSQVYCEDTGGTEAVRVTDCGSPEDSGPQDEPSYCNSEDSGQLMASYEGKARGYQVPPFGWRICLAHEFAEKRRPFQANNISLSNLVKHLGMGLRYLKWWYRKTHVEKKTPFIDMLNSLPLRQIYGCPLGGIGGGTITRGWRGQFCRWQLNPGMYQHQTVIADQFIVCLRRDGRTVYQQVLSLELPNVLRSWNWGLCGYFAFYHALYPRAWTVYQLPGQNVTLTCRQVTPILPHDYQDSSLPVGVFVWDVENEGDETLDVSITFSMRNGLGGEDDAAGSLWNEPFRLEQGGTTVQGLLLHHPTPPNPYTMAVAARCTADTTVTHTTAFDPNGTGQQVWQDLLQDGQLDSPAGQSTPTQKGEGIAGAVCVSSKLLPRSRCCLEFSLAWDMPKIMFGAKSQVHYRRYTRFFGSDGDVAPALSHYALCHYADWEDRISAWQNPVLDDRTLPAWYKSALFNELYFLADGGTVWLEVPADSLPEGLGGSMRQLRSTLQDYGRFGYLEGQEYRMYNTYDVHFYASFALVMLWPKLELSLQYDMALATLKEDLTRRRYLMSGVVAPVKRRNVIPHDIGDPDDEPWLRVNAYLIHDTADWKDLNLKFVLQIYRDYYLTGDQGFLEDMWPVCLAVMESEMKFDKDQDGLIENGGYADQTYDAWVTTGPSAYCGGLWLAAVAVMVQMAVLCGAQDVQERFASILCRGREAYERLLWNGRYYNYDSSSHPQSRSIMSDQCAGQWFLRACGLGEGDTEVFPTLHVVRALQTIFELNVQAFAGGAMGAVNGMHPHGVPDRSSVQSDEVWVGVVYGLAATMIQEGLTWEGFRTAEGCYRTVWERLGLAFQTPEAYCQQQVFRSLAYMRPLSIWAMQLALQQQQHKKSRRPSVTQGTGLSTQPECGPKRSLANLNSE
Kind of test: Inhibition of GBA2 activity in mouse tissue homogenate at 5 uM. In a few lines:
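Mouse tissue homogenates were used to separate nonlysosomal GBA2 from lysosomal GCase β-glucosidase activity. Compounds were screened at 50 and 5 μM with 3 mM substrate. Two independent experiments, each run in duplicate.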

Test [2] relates to T2, Lysosomal acid glucosylceramidase (Homo sapiens), P04062 [N409S].
T2 sequence (whole entry): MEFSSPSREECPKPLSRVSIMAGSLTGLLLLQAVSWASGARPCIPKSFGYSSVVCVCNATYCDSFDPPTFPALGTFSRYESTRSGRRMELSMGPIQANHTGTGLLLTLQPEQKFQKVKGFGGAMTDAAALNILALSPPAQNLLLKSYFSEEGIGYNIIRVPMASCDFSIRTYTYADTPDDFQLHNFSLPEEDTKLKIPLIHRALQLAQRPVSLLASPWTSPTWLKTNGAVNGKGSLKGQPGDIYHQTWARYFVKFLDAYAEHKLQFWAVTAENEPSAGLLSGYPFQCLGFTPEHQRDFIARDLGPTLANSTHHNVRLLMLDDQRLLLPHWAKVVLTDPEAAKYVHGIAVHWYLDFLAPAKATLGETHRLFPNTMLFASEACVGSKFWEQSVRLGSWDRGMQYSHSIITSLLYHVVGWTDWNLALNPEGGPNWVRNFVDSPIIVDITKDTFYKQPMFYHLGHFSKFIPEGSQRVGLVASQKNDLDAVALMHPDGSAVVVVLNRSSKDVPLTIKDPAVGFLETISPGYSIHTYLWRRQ
The experiment in a line: Agonist activity at glucosylceramidase N370S mutant in lymphoblast obtained from Gaucher disease patient using 4-methylumbelliferyl-beta-D-glucopyranoside as substrate preincubated at 1 nM for 3 days measured 2 hrs post substrate addition by fluorescence assay relative to untreated control. The test is classed as functional. In a few lines:
(§1)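 Patient-derived N370S homozygous lymphoblasts (RPMI-1640, 15% FBS, 37 °C, 5% CO2; passages 5–16) seeded at 2 × 10^5 cells/well, exposed to compound for 3 days. Cells washed in PBS and lysed in water by sonication. Homogenate incubated with 6 mM 4-MU-β-glucoside in 0.1 M citrate phosphate pH 5.2 with 0.25% taurocholate and 0.1% Triton X-100, 37 °C, 2 h. Fluorescence read at 355/460 nm; activity normalized to untreated cells; triplicate.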

Test [3] can be described thus: Agonist activity at glucosylceramidase […] mutant in lymphoblast obtained from Gaucher disease patient using 4-methylumbelliferyl-beta-D-glucopyranoside as substrate preincubated at 5 nM for 3 days measured 2 hrs post substrate addition by fluorescence assay relative to untreated control. The test is classed as functional, Homo sapiens. In outline: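 L444P homozygous lymphoblasts from a GD type 2 patient, cultured in RPMI-1640 with 15% FBS at 37 °C, 5% CO2, seeded 2 × 10^5 cells/well and treated 3 days. Sonicated water lysate assayed with 6 mM 4-MU-β-glucoside at pH 5.2 (citrate phosphate, taurocholate, Triton X-100), 37 °C for 2 h. Fluorescence at 355/460 nm, relative to untreated cells; triplicate.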

In test [4] the test system is T2, Lysosomal acid glucosylceramidase (Homo sapiens), P04062 [N409S]. The experiment in a line: Agonist activity at glucosylceramidase N370S mutant in lymphoblast obtained from Gaucher disease patient using 4-methylumbelliferyl-beta-D-glucopyranoside as substrate preincubated at 1 uM for 3 days measured 2 hrs post substrate addition by fluorescence assay relative to untreated control. The test is classed as functional. In outline:
as §1

A short description of test [5]: Agonist activity at glucosylceramidase […] mutant in lymphoblast obtained from Gaucher disease patient using 4-methylumbelliferyl-beta-D-glucopyranoside as substrate preincubated at 50 nM for 3 days measured 2 hrs post substrate addition by fluorescence assay relative to untreated control. The test is classed as functional, Homo sapiens. In a few lines:
(§2)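 Homozygous L444P GD type 2 patient-derived lymphoblasts (GM08752) in RPMI-1640 with 15% FBS, seeded at 2 × 10^5 cells/well and exposed to compound for 3 days. Cells were washed with PBS and sonicated in water. Homogenate was assayed with 6 mM 4-methylumbelliferyl-β-D-glucopyranoside in 0.1 M citrate phosphate, pH 5.2, with 0.25% taurocholate and 0.1% Triton X-100, for 2 h at 37 °C. Fluorescence read at 355/460 nm, normalized to untreated cells, triplicate.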

Test [6] can be described thus: Agonist activity at glucosylceramidase […] mutant in lymphoblast obtained from Gaucher disease patient using 4-methylumbelliferyl-beta-D-glucopyranoside as substrate preincubated at 100 nM for 3 days measured 2 hrs post substrate addition by fluorescence assay relative to untreated control. The test is classed as functional, Homo sapiens. In a few lines: as §2
Test [7] in a line: Agonist activity at glucosylceramidase […] mutant in lymphoblast obtained from Gaucher disease patient using 4-methylumbelliferyl-beta-D-glucopyranoside as substrate preincubated at 1 uM for 3 days measured 2 hrs post substrate addition by fluorescence assay relative to untreated control. The test is classed as functional, Homo sapiens. In outline:
as §2

In general, inhibition refers to the change of the read-out against control, counted positive when it falls. High values mean a response far below the control, low ones a response near the control. For the compound `CCCCCCCCCN[C@@H]1[C@H](O)[C@@H](O)[C@H](O)[C@@H](O)[C@@H]1O`, the inhibition in test [1] amounted to 69%.

In test [2], `CCCCCCCCCN[C@H]1[C@H](O)[C@@H](O)[C@H](O)[C@@H](O)[C@@H]1OCCCCCCCCC.Cl` yielded an inhibition of 90%. The entries for the “fold change (FC)” value in test [3] and in test [4] were 1.2 and 1.4, respectively.

In the case of `CCCCCCCCCN[C@H]1[C@H](O)[C@@H](O)[C@H](O)[C@@H](O)[C@H]1OC.Cl`, the fold change (FC) is 2 in test [4] and 1.4 in test [5].

With `CCCCCCCCCN[C@@H]1[C@H](O)[C@H](O)[C@@H](O)[C@H](O)[C@H]1O.Cl`, in test [6], the “fold change (FC)” value came out at 1.2.

Turning to `CCCCCCCCCO[C@H]1[C@@H](N)[C@H](O)[C@@H](O)[C@H](O)[C@H]1O.Cl`, the “fold change (FC)” value in test [6] came out at 1.3.

Consider `CCCCCCCCCN[C@H]1[C@H](O)[C@@H](O)[C@H](O)[C@@H](O)[C@@H]1OC.Cl`, for which, in test [7], the “fold change (FC)” value is given as 1.5.

In turn, `CCCCCCCCCN[C@H]1[C@H](O)[C@@H](O)[C@H](O)[C@@H](O)[C@H]1OCCCCCCCCC.Cl` showed a fold change (FC) in test [2] of 1.9.
